Experiments:
Thromboxane A2 receptor = target: T1, Thromboxane A2 receptor (Homo sapiens, UniProt P21731); assay: Inhibitory binding activity against TXA2 receptor in human platelet membrane, using [3H]-SQ 29548 as the radioligand
T1 sequence (P21731 whole entry): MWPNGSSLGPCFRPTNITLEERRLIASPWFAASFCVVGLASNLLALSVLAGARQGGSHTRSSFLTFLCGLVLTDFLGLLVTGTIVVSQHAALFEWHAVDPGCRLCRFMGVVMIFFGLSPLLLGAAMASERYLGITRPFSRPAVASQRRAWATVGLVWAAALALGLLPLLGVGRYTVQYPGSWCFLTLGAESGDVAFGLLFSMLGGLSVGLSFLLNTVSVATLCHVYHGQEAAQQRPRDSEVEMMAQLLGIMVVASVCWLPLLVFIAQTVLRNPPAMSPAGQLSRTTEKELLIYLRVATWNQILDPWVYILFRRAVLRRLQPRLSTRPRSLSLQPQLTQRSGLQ
Method in brief: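 Competition binding of [3H]-SQ 29,548 to TxA2 receptors in human platelet membranes, measured as inhibition of specific binding. Kd (inhibition constant) was calculated from each compound's I50 value. A slope factor is also reported.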

[1] = Partition coefficient (logP); type: physicochemical; details: octanol/water
Method in brief: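 log P came from reversed-phase TLC Rm values on C18 plates. Eluent was acetone in 0.5 M aqueous KBr, buffered with 0.25 N triethylammonium phosphate to pH 7.3. Values were converted with a calibration curve built from shake-flask partition coefficients (pH 7.0) of seven oxabicycloheptane compounds spanning a range of lipophilicities.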

Mus musculus [2] = assay: In vivo duration of action required to prevent death in mice, after i.v. administration of U-46619 (2 mg/kg) at 0.2 mg/kg p.o.; details: po
Mus musculus [3] = assay: In vivo duration of action required to prevent death in mice, after iv administration of U-46619 (2 mg/kg) at 10 mg/kg po administration of compound
Homo sapiens [4] = organism: Homo sapiens; assay: Inhibitory activity against platelet aggregation, induced by U-46619 in human platelet rich plasma; type: functional
Method in brief: (§1)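 Human platelet-rich plasma. Aggregation was induced by exogenous arachidonic acid or by the TxA2 mimetic U-46,619, each at a single fixed agonist level. I50 was taken as the antagonist concentration giving 50% inhibition of aggregation.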

Homo sapiens [5] = organism: Homo sapiens; assay: Inhibitory activity against platelet aggregation, induced by arachidonic acid in human platelet rich plasma; type: functional; method in brief: as §1

SMILES	Kd (Thromboxane A2 receptor)	logP [1]	T50 (Mus musculus [2])	T50 (Mus musculus [3])	IC50 (Homo sapiens [4]; read-out: I50)	IC50 (Homo sapiens [5]; read-out: I50)	IC50 (Homo sapiens [5]; read-out: I 50)	IC50 (Homo sapiens [4]; read-out: I 50)
CCCCCCCNC(=O)c1coc(C2C3CCC(O3)C2Cc2ccccc2CCC(=O)O)n1 (stereo not drawn)	0.2 nM	2.88	9.5 h	27.4 h	–	–	–	–
CCCCCNC(=O)c1coc(C2C3CCC(O3)C2Cc2ccccc2CCC(=O)O)n1 (stereo not drawn) [BMS-180291]	4 nM	1.61	14.4 h	29.4 h	21 nM	–	–	–
CC(C)(C)CCCCNC(=O)c1coc(C2C3CCC(O3)C2Cc2ccccc2CCC(=O)O)n1 (stereo not drawn)	0.6 nM	3.41	36.5 h	–	35 nM	8 nM	–	–
O=C(O)CCc1ccccc1CC1C2CCC(O2)C1c1nc(C(=O)NCCCCc2ccccc2)co1 (stereo not drawn)	0.3 nM	1.8	20 h	–	13 nM	4 nM	–	–
O=C(O)CCc1ccccc1CC1C2CCC(O2)C1c1nc(C(=O)NCCCCC2CCCCC2)co1 (stereo not drawn)	–	3.93	22.5 h	49.6 h	–	–	–	–
O=C(O)CCc1ccccc1CC1C2CCC(O2)C1c1nc(C(=O)NCCc2ccc(Cl)cc2)co1 (stereo not drawn)	1.3 nM	1.55	22.7 h	38.7 h	14 nM	4 nM	–	–
C#CCCCCCNC(=O)c1coc(C2C3CCC(O3)C2Cc2ccccc2CCC(=O)O)n1 (stereo not drawn)	4.7 nM	0.87	11.1 h	–	–	–	14 nM	31 nM
